High-throughput results as filed in PubChem BioAssay.
In the library only some 2.9% were active in any assay of this set; here they are far more common.
TRPC6 inh: inhibitors of mouse TRPC6 channel. Q61143. HEK293-TRPC6, membrane potential dye, ACh-evoked depolarization; stronger effect = lower value. B-score at 10 µM. hit rate 1.1% among 310,000. AID 2553;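 active = B-score under library mean minus 3 SD, initial fluorescence not abnormally high, positive integrated signal ratio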;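 also: B-score derived from integrated fluorescence ratio over the kinetic read; more negative B-score means stronger inhibition of depolarization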
TRPC4 act: opens the mouse TRPC4 cation channel. Q9QUQ5. HEK293 TRPC4beta/mu-opioid, Fluo4 calcium fluorescence; stronger effect = higher value. B-score at 10 µM. hit rate 0.49% among 310,000;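 active = B-score above 5 SD of library B-scores, and initial fluorescence ratio not above library mean plus 5 SD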;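 also: positive B-score marks a calcium rise read as TRPC4 activation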
Target sequence (Q9QUQ5 whole entry, looked up): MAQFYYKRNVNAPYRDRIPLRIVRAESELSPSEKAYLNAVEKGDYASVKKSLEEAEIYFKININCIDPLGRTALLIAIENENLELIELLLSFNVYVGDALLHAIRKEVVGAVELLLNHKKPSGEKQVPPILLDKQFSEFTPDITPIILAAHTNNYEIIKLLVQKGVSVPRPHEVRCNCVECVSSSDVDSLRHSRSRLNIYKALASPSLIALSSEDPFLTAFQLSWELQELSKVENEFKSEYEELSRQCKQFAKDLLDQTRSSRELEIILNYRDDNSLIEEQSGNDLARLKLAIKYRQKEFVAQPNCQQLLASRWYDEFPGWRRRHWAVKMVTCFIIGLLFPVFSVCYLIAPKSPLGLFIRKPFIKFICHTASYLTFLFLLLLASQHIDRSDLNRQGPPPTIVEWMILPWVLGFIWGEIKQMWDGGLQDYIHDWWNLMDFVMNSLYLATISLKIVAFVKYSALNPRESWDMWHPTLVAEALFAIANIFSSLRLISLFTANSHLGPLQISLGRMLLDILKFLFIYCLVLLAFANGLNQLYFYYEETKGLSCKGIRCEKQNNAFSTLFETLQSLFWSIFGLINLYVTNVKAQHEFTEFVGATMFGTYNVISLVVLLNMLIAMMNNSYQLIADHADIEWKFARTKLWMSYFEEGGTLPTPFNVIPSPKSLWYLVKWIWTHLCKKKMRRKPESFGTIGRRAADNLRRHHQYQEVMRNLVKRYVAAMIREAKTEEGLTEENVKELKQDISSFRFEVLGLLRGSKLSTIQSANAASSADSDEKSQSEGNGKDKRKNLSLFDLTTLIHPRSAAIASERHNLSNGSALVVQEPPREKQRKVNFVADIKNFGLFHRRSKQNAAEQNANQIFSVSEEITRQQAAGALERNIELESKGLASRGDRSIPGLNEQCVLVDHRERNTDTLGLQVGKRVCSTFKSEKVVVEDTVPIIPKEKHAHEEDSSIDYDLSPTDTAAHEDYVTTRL
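Assay system: HEK293 cells stably co-expressing mouse TRPC4beta and mu-opioid receptor / Timing: Fluo4 dye loading 45 min at room temperature, 110 s recording / Signal: Fluo4 calcium-sensitive dye fluorescence, kinetic, 1 Hz baseline / Read-out: integrated baseline-normalised fluorescence ratio, converted to per-well B score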
TRPC4 potent: TRPC4 (mouse) allosteric potentiation. Q9QUQ5. HEK293 TRPC4beta/mu-opioid, DAMGO EC20, Fluo-4 Ca2+ flux; stronger effect = higher value. B-score at 10 µM. hit rate 0.42% among 310,000;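 active = B-score of calcium response area above 5 SD of library B-scores, with initial fluorescence ratio within 5 SD of library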;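 also: B-score of integrated fluorescence ratio over time as area under calcium response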
TRPC4 block: inhibitors of mouse TRPC4 channel. B-score at 10 µM. hit rate 0.39% among 300,000. HEK293 TRPC4beta/mu-opioid, DAMGO-evoked Fluo4 calcium flux; stronger effect = lower value. Q9QUQ5. AID 2247;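 active = B-score over 3 SD under the library average, no early fluorescence shift, positive overall ratio signal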
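System: stable TRPC4beta/mu-opioid receptor HEK293 cells; Dosing: single-point compound dosing; Measured by: Fluo4 Ca2+ flux fluorescence; Read-out basis: per-well B score of integrated baseline-normalized Fluo4 ratio.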
Kir21 inh: inhibitors of mouse Kir2.1 inward-rectifier potassium channel | HEK293-Kir2.1, FluxOR thallium flux fluorescence; stronger effect = lower value | B-score at 10 µM | AID 1672 | P35561 | hit rate 0.85% among 310,000;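 active = fluorescence ratio B-score at or below minus 3 SD of library scores, with starting-brightness B-score within 2 SD, cut at about -4.2 in these data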;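 also: channel flux triggered by added potassium and thallium sulfate stimulus; B-score of peak minus minimum fluorescence over baseline after thallium stimulus; more negative B-score means stronger Kir2.1 block with less thallium influx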
TRPC6 act: activators of mouse TRPC6 channel; B-score at 10 µM; hit rate 0.13% among 310,000; AID 2550; Q61143; HEK293-TRPC6 membrane potential dye fluorescence; stronger effect = higher value;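 active = B-score of the integrated fluorescence ratio above library mean plus 3 SD, and starting fluorescence ratio within library mean plus 5 SD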;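 also: higher score means more depolarization so channel activation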
TRPC4 spec 2: second selectivity test of TRPC6 inhibitors: effect on mouse TRPC4; shares compounds with TRPC6 inh; HEK293 TRPC4/MOR, membrane potential dye fluorescence; channel activated by saturating DAMGO dose; inhibition, % at 10 µM; hit rate 42% among 920; AID 2776;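 active = compounds whose fluorescence signal differed from control wells by over 3 SD, either direction, in both duplicate plates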
TRPC4 spec: mouse TRPC4 off-target activity of TRPC6 inhibitors; shares compounds with TRPC6 inh; HEK293 TRPC4/mu-opioid, membrane potential fluorescence; activity change, negative = inhibition, % at 10 µM; hit rate 61% among 920;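 active = rise or fall in signal beyond 3 SD of buffer-only wells in both replicate plates, either sign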;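 also: integrated kinetic ratio of fluorescence range over baseline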
HEK293 MPD ctr 2-1: second counter-screen for TRPC6 inhibitors: parental HEK293 cells; shares compounds with TRPC6 inh; parental HEK293 membrane potential dye fluorescence; maximal acetylcholine challenge after compound addition; signal change vs control, % at 10 µM; hit rate 31% among 920;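 active = membrane potential signal moving either way by over 3 SD of the maximum-effect control, in both duplicate plates, meaning non-specific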
HEK293 MPD ctr-1: parental HEK293 nonspecific activity of TRPC6 inhibitors; hit rate 60% among 920; shares compounds with TRPC6 inh; parental HEK293 membrane potential dye fluorescence; membrane potential signal change, % at 10 µM; AID 2780;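 active = membrane potential signal shifting up or down by more than 3 SD of buffer-only wells, on both duplicate plates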
HEK293 MPD ctr-2: counter-screen for TRPC6 modulators: effect in parental HEK293 cells. shares compounds with TRPC6 inh. membrane potential dye fluorescence. hit rate 51% among 2,400. membrane potential signal change, % at 10 µM;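 active = membrane potential signal moves up or down beyond 5 SD from buffer-only wells, on both duplicate plates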
HEK293 MPD ctr 2-2: second counter-screen for TRPC6 modulators: effect in parental HEK293 cells; shares compounds with TRPC6 inh; membrane potential dye fluorescence; after compound, maximal acetylcholine stimulation; inhibition, % at 10 µM; hit rate 14% among 2,400; AID 488926;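 active = membrane potential signal drops by more than 5 SD from the mean control signal, in both duplicate plates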;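 also: plate controls were acetylcholine ECmax control wells for no effect and buffer only wells for full effect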
TRPC4/MOR mod: tests whether TRPC6 modulators also affect mouse TRPC4; shares compounds with TRPC6 inh; HEK293 TRPC4/mu-opioid, membrane potential fluorescence; percent change from control (negative = decrease, positive = increase), % at 10 µM; hit rate 69% among 2,400;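 active = membrane potential signal moved up or down beyond 5 SD of buffer control wells, in both duplicate plates, actives on both sides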;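 also: plate controls were assay buffer wells for no effect and DAMGO maximal-effect wells for full effect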
TRPC4 ctr inh 2: second selectivity test of TRPC6 modulators against mouse TRPC4 | shares compounds with TRPC6 inh | HEK293 TRPC4/mu-opioid, membrane potential dye fluorescence; stimulated with maximal-effect DAMGO | inhibition, % at 10 µM | hit rate 55% among 2,400 | AID 488928;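 active = drop in membrane potential signal beyond 5 SD of the control wells in both duplicate plates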;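 also: TRPC4 counter screen for TRPC6 hits run under conditions tuned for TRPC6 not TRPC4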
TRPC6 inh conf: confirmation of mouse TRPC6 inhibitors. inhibition, % at 10 µM. HEK293-TRPC6, membrane potential dye, ACh-evoked depolarization. hit rate 43% among 3,300. AID 488960. shares compounds with TRPC6 inh;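 active = fluorescence ratio falls more than 5 SD below the full-stimulation control mean, in both duplicate runs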;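 also: integrated fluorescence ratio of peak minus minimum over baseline after agonist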
TRPC6 act conf: confirmation of mouse TRPC6 activators | HEK293-TRPC6 membrane potential dye fluorescence, FDSS | activation, % at 10 µM | hit rate 11% among 2,800 | shares compounds with TRPC6 inh;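 active = ratio signal rise beyond 5 SD above unstimulated control wells' mean, seen in both duplicate runs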;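 also: plate controls were buffer EC0 wells for no effect and acetylcholine ECmax response for full effect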
An asterisk follows results filed as active; i = inactive; x = no result shown.

SMILES | TRPC6 inh | TRPC4 act | TRPC4 potent | TRPC4 block | Kir21 inh | TRPC6 act | TRPC6 inh conf | others
Cc1ccc(-n2ncc3c2CCCC3NC(=O)CSc2ccccn2)cc1C (stereo not drawn) | i | i | i | i | -1.2 | i | x
O=C(/C=C/NNC(=O)c1ccccc1)c1ccccc1 | -6.2* | i | i | i | 2.3 | i | i | HEK293 MPD ctr-2=i;HEK293 MPD ctr 2-2=i;TRPC4/MOR mod=i;TRPC4 ctr inh 2=i;TRPC6 act conf=i
CCN(CC(=O)Nc1ccc2c(c1)OCCO2)S(=O)(=O)c1ccc(F)cc1 | i | i | i | i | 0.2 | i | x
Cc1cc(C)nc(/N=C(\N)Nc2ccc(F)c([N+](=O)[O-])c2)n1 | -6.4* | i | i | i | -1 | i | i | HEK293 MPD ctr-2=-185%*;HEK293 MPD ctr 2-2=i;TRPC4/MOR mod=-25%*;TRPC4 ctr inh 2=32%*;TRPC6 act conf=i
CCOCCn1c(N2CCN(c3ccccc3)CC2)nc2c1c(=O)n(C)c(=O)n2C | i | i | i | i | -0.89 | i | x
COc1ccccc1/C=N/Nc1cc(C)nc2ccc(C)cc12 | i | i | i | i | -0.62 | i | x
Nc1ccc(S(=O)(=O)N2CCc3ccccc32)cc1 | i | i | i | i | -0.7 | i | x
Cc1c(C)n(Cc2ccccc2)c2ccc(C(=O)NCCN3CCOCC3)cc12 | i | i | i | i | -1.6 | i | x
CCOC(=O)C1(Cc2ccccc2C)CCCN(C(=O)c2ccc(OC)o2)C1 (stereo not drawn) | i | i | i | i | -0.06 | i | x
O=S(=O)(Nc1nnc(C2CC2)s1)c1ccccc1 | i | i | i | i | 2.5 | i | x
Brc1ccc(N/N=C(/N=Nc2nn[nH]n2)c2ccccc2)cc1 | -11* | i | i | -6* | -0.58 | i | 65%* | HEK293 MPD ctr-2=-256%*;HEK293 MPD ctr 2-2=i;TRPC4/MOR mod=-44%*;TRPC4 ctr inh 2=91%*;TRPC6 act conf=i
